# Source: ChEMBL document CHEMBL1122837, “Angiotensin converting enzyme inhibitors: N-substituted D-glutamic acid gamma dipeptides” (J Med Chem, 1985)
# Columns and labels:
# Rattus norvegicus [1] = assay: Percent inhibitory activity against angiotensin I pressor response 15 min after intravenous administration at dose 1 mg/kg; assay type: functional; conditions: 0.25 h
# In short: (§1)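 Normotensive rats received the test compound intravenously. The angiotensin I pressor response was measured 15 min after dosing and reported as percent inhibition.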
# Rattus norvegicus [2] = assay: Percent inhibitory activity against angiotensin I pressor response 2 hr after peroral administration at dose 10 mg/kg; assay type: functional; conditions: route oral
# In short: (§2)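 Normotensive rats were dosed orally. The angiotensin I pressor response was followed, and the maximum percent inhibition 2 h after administration was reported.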
# [3] = molecular target: T1, Angiotensin-converting enzyme (Oryctolagus cuniculus, UniProt P12822); assay: In vitro inhibition of angiotensin I converting enzyme from rabbit lung; assay type: tissue-based
# T1 sequence (P12822 whole entry): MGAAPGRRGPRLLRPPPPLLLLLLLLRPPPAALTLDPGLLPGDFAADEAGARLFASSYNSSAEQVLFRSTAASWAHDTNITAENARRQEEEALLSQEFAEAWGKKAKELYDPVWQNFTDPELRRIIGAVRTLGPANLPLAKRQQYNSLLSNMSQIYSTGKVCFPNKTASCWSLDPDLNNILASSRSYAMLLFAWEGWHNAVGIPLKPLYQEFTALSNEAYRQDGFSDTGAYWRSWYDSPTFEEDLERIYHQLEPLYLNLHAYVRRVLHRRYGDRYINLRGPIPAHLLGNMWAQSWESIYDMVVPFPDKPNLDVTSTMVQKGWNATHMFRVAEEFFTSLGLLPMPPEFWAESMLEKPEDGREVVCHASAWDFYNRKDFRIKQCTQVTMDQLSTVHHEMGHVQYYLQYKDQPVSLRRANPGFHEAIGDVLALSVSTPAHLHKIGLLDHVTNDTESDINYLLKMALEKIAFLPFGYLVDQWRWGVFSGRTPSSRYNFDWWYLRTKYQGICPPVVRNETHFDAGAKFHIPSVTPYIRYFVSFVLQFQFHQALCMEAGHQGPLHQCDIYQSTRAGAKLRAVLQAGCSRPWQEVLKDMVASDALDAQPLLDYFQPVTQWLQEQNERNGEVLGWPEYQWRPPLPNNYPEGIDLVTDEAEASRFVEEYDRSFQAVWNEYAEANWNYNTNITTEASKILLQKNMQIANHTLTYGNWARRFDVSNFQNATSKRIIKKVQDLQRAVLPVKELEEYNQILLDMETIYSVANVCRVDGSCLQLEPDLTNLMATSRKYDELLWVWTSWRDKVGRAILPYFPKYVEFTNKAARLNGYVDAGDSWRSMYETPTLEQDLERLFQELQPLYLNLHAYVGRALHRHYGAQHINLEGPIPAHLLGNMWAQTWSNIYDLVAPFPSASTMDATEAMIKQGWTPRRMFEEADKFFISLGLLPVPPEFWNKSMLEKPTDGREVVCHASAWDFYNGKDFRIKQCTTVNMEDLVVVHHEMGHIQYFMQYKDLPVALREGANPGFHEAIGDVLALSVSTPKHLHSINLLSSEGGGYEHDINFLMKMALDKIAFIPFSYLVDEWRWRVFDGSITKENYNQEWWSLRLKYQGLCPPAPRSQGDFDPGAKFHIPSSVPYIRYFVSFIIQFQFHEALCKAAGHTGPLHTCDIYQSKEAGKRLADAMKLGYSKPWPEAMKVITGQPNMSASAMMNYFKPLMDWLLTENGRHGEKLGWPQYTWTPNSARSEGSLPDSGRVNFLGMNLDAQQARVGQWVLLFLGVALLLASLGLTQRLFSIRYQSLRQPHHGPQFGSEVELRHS
# Rattus norvegicus [4] = assay: Percent inhibitory activity against angiotensin I pressor response 15 min after intravenous administration at dose 0.1 mg/kg; assay type: functional; conditions: 0.25 h; in short: as §1
# Rattus norvegicus [5] = assay: Percent inhibitory activity against angiotensin I pressor response 2 hr after peroral administration at dose 1 mg/kg; assay type: functional; conditions: route oral; in short: as §2
SMILES,IC50 [3] [nM],other results
CCOC(=O)[C@@H](CCC(=O)N1c2ccccc2C[C@H]1C(=O)O)NC(=O)c1cccnc1,2200,inhibition in vivo at 1 mg/kg (Rattus norvegicus [1]): 100%; inhibition in vivo at 10 mg/kg (Rattus norvegicus [2]): 30%
NCCCCC(N)C(=O)N[C@H](CCC(=O)N1c2ccccc2C[C@H]1C(=O)O)C(=O)O (some centres undefined),188,–
O=C(N[C@H](CCC(=O)N1[C@H](C(=O)O)C[C@@H]2CCCC[C@@H]21)C(=O)O)OCc1ccccc1,2.7,–
O=C(N[C@H](CCC(=O)N1c2ccccc2C[C@H]1C(=O)O)C(=O)O)c1ccccn1,57,–
O=C(N[C@H](CCC(=O)N1CCC[C@H]1C(=O)O)C(=O)O)OCc1ccccc1,50,–
O=C(N[C@H](CCC(=O)N1c2ccccc2CCC1C(=O)O)C(=O)O)OCc1ccccc1 (some centres undefined),88,–
O=C(O)[C@@H](CCC(=O)N1c2ccccc2C[C@H]1C(=O)O)N(Cc1ccccc1)C(=O)OCc1ccccc1,10000,–
O=C(N[C@H](CCC(=O)N1C[C@H]2CCCC[C@H]2C[C@H]1C(=O)O)C(=O)O)OCc1ccccc1,17,–
NC(=O)[C@@H]1Cc2ccccc2N1C(=O)CC[C@@H](NC(=O)OCc1ccccc1)C(=O)O,160,–
O=C(Nc1ccccc1)N[C@H](CCC(=O)N1c2ccccc2C[C@H]1C(=O)O)C(=O)O,44,–
O=C(O)CN(C(=O)CC[C@@H](NC(=O)OCc1ccccc1)C(=O)O)C1CCCC1,40,–
N[C@H](CCC(=O)N1c2ccccc2C[C@H]1C(=O)O)C(=O)O,10000,–
O=C(N[C@H](CCC(=O)N1c2ccccc2C[C@H]1C(=O)O)C(=O)O)c1cccnc1,24,inhibition in vivo at 0.1 mg/kg (Rattus norvegicus [4]): 79%; inhibition in vivo at 1 mg/kg (Rattus norvegicus [5]): 0%
O=C(N[C@H](CCC(=O)N1Cc2ccccc2C[C@H]1C(=O)O)C(=O)O)OCc1ccccc1,14,–
O=C(N[C@@H](CCC(=O)N1c2ccccc2CC1C(=O)O)C(=O)O)OCc1ccccc1 (some centres undefined),500,–
O=C(O)[C@@H](CCC(=O)N1c2ccccc2C[C@H]1C(=O)O)NCc1ccccc1,300,–
O=C(NCCCCC(NC(=O)OCc1ccccc1)C(=O)N[C@H](CCC(=O)N1c2ccccc2C[C@H]1C(=O)O)C(=O)O)OCc1ccccc1 (some centres undefined),61,–
CN(C)CCOC(=O)[C@@H]1Cc2ccccc2N1C(=O)CC[C@@H](NC(=O)OCc1ccccc1)C(=O)O,7,–
Cc1ccc(S(=O)(=O)N[C@H](CCC(=O)N2c3ccccc3C[C@H]2C(=O)O)C(=O)O)cc1,20,–
CN(C)CCCOC(=O)[C@@H]1Cc2ccccc2N1C(=O)CC[C@@H](NC(=O)OCc1ccccc1)C(=O)O,37,–
CCOC(=O)[C@@H]1Cc2ccccc2N1C(=O)CC[C@@H](NC(=O)OCc1ccccc1)C(=O)O,4700,–
O=C(O)[C@@H](CCC(=O)N1c2ccccc2C[C@H]1C(=O)O)NS(=O)(=O)Cc1ccccc1,29,–
O=C(CCc1ccccc1)N[C@H](CCC(=O)N1c2ccccc2C[C@H]1C(=O)O)C(=O)O,40,inhibition in vivo at 1 mg/kg (Rattus norvegicus [1]): 76%
O=C(N[C@H](CCC(=O)N1c2ccccc2C[C@H]1C(=O)O)C(=O)O)c1ccccc1,28,inhibition in vivo at 0.1 mg/kg (Rattus norvegicus [4]): 55%
O=C(NC(CCC(=O)N1c2ccccc2C[C@@H]1C(=O)O)C(=O)O)OCc1ccccc1 (some centres undefined),7,inhibition in vivo at 0.1 mg/kg (Rattus norvegicus [4]): 70%; inhibition in vivo at 1 mg/kg (Rattus norvegicus [5]): 0%
COc1ccc(N(CC(=O)O)C(=O)CC[C@@H](NC(=O)OCc2ccccc2)C(=O)O)cc1OC,21,–
O=C1OCN(C(=O)OCc2ccccc2)[C@@H]1CCC(=O)N1c2ccccc2C[C@H]1C(=O)O,52,–
O=C(N[C@H](CCC(=O)N1c2ccccc2C[C@H]1C(=O)OCc1cccnc1)C(=O)O)OCc1ccccc1,350,inhibition in vivo at 1 mg/kg (Rattus norvegicus [1]): 70%; inhibition in vivo at 10 mg/kg (Rattus norvegicus [2]): 15%
CC(=O)N[C@H](CCC(=O)N1c2ccccc2C[C@H]1C(=O)O)C(=O)O,95,–
